Active and inactive are the calls of the source. The rule behind the calls is not given here.
Tests used:
[1] = Antiproliferative activity against human U373V cells assessed as inhibition of cell growth measured […] by MTT assay; assay type: functional
Outline: (§1)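 Cells seeded at 6.5×10^2/well, left overnight, then exposed to vehicle or agent (n = 4-8; final 0.5–1000 μM; DMSO stocks of 50 or 10 mM diluted in medium). MTT read at time of addition and after 6 days at 37 °C, 5% CO₂. MTT 0.4 mg/mL for 4 h, formazan taken up in DMSO, A550. GI50 from non-linear regression; mean ± SD of >3 experiments.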

[2] = Selectivity ratio of GI50 for cytotoxicity against human MRC5 cells to GI50 for antiproliferative activity against MMR-deficient human HCT-116 cells; assay type: toxicity, cell-based; settings: MRC5 cells versus MMR-deficient HCT-116 cells, read-out: RatioGI50
[3] = Intrinsic clearance in rat liver microsomes in absence of NADPH; assay type: ADME, Microsome; settings: read-out: CLH
[4] = Permeability of the compound measured after 6 hrs by PAMPA assay; assay type: ADME; settings: read-out: permeability
Outline: (§2)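 PAMPA passive-diffusion assay run as contract research under the provider's protocols, with control compounds. After 6 h incubation, permeability (Pe) and percentage recovery determined.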

HCT-116 [5] = test: Induction of cell cycle arrest in MMR-deficient human HCT-116 cells at 100 uM measured after 120 hrs by propidium iodide staining based flow cytometry; assay type: functional
[6] = Half life of the compound in phosphate buffered saline at pH 6.8 by LC-MS analysis; assay type: physicochemical
Outline: (§3)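 Half-life in phosphate buffers at pH 5, 6.8 or 7.4 followed by LC-MS; mean of two independent experiments.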

[7] = Permeability of the compound assessed as drug recovery measured after 6 hrs by PAMPA assay; assay type: ADME; settings: read-out: Drug recovery; outline: as §2
[8] = Antiproliferative activity against MGMT-expressing human U373M cells assessed as inhibition of cell growth measured after […] by MTT assay; assay type: functional; outline: as §1
U373M [9] = test: Induction of cell cycle arrest in MGMT-expressing human U373M cells at 100 uM measured after 120 hrs by propidium iodide staining based flow cytometry; assay type: functional
[10] = Half life in human plasma; assay type: ADME, cell-free
[11] = Intrinsic clearance in human liver microsomes in absence of NADPH; assay type: ADME, Microsome; settings: read-out: CLH
[12] = Half life of the compound in phosphate buffered saline at pH 7.4 by 1H NMR spectroscopic analysis; assay type: physicochemical
Outline: (§4)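 Half-life followed by ¹H NMR spectroscopy in phosphate buffers at pH 7.4 or 5.5.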

[13] = Half life of the compound in phosphate buffered saline at pH 5 by LC-MS analysis; assay type: physicochemical; outline: as §3
U373V [14] = test: Inhibition of cell colony formation in human U373V cells at 20 to 50 uM incubated for 24 hrs followed by drug removal and incubation in medium for 14 days; assay type: functional, cell-based; settings: dose 20-50 µM
Outline: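 Clonogenic survival: exponentially growing cells seeded in triplicate at 400 cells/well, attached overnight, then exposed for 24 h to 0, 2, 20 or 50 μM agent. Medium then replaced with drug-free medium for 14 days, or until control colonies held ≥50 cells. Colonies fixed in cold methanol, stained with 0.5% methylene blue, counted, and expressed relative to control. 2–3 experiments.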

[15] = Half life in rat liver microsomes in absence of NADPH; assay type: ADME, Microsome
HCT-116 [16] = test: Antiproliferative activity against MMR-deficient human HCT-116 cells assessed as inhibition of cell growth measured after […] by MTT assay; assay type: functional; outline: as §1
[17] = Intrinsic clearance in human liver microsomes in presence of NADPH; assay type: ADME, Microsome; settings: read-out: CLH
[18] = Apparent elimination half life in human
[19] = Intrinsic clearance in rat liver microsomes in presence of NADPH; assay type: ADME, Microsome; settings: read-out: CLH
[20] = Half life of the compound in phosphate buffered saline at pH 5.5 by 1H NMR spectroscopic analysis; assay type: physicochemical; outline: as §4
[21] = Half life in rat plasma; assay type: ADME, cell-free
[22] = Half life of the compound in phosphate buffered saline at pH 7.4 by LC-MS analysis; assay type: physicochemical; outline: as §3
[23] = Apparent elimination half life in human plasma
[24] = Induction of cell cycle arrest in human U373V cells assessed as accumulation of cells at pre-G1 phase at 100 uM measured after 120 hrs by propidium iodide staining based flow cytometry (reference value: 1%); assay type: functional
[25] = Half life in rat liver microsomes in presence of NADPH; assay type: ADME, Microsome
[26] = Ratio of permeability across dog MDCK cells transfected with MDR1 to permeability across wild type dog MDCK cells; assay type: ADME, cell-based, Canis lupus familiaris
[27] = Half life in human liver microsomes in absence of NADPH; assay type: ADME, Microsome
[28] = Half life in human liver microsomes in presence of NADPH; assay type: ADME, Microsome
U373V [29] = test: Induction of cell cycle arrest in human U373V cells assessed as accumulation of cells at G2/M phase at 100 uM measured after 120 hrs by propidium iodide staining based flow cytometry; assay type: functional
HCT-116 [30] = test: Induction of cell cycle arrest in MMR-deficient human HCT-116 cells assessed as accumulation of cells at sub-G1 phase at 100 uM measured after 120 hrs by propidium iodide staining based flow cytometry (Rvb ~5%); assay type: functional
[31] = Drug metabolism in phosphate buffered saline assessed as Tmax of 5-(3-(prop-2-yn-1-yl)triaz-2-en-1-yl)-1H-imidazole-4-carboxamide at pH 7.4 by 1HNMR spectroscopy; assay type: ADME; settings: buffer
U373V [32] = test: Induction of cell cycle arrest in human U373V cells assessed as accumulation of cells at sub-G1 phase at 100 uM measured after 120 hrs by propidium iodide staining based flow cytometry; assay type: functional
U373M [33] = test: Induction of cell cycle arrest in MGMT-expressing human U373M cells assessed as accumulation of cells at S phase at 100 uM measured after 120 hrs by propidium iodide staining based flow cytometry; assay type: functional
[34] = Drug metabolism in phosphate buffered saline assessed as half life of 5-(3-(prop-2-yn-1-yl)triaz-2-en-1-yl)-1H-imidazole-4-carboxamide at pH 7.4 by 1HNMR spectroscopy; assay type: ADME; settings: buffer
U373V [35] = test: Induction of cell cycle arrest in human U373V cells assessed as accumulation of cells at S phase at 100 uM measured after 120 hrs by propidium iodide staining based flow cytometry; assay type: functional
U373M [36] = test: Induction of cell cycle arrest in MGMT-expressing human U373M cells assessed as accumulation of cells at sub-G1 phase at 100 uM measured after 120 hrs by propidium iodide staining based flow cytometry; assay type: functional
HCT-116 [37] = test: Induction of cell cycle arrest in MMR-deficient human HCT-116 cells assessed as loss of cell cycle integrity at 100 uM measured after 120 hrs by propidium iodide staining based flow cytometry; assay type: functional
[38] = Induction of cell cycle arrest in MGMT-expressing human U373M cells assessed as accumulation of cells at G2/M phase at 100 uM measured after 120 hrs by propidium iodide staining based flow cytometry (Rvb ~ 15%); assay type: functional
[39] = Stability of the compound in phosphate buffered saline at pH 5.5 by 1H NMR spectroscopy; assay type: physicochemical; settings: buffer; outline: as §4
[40] = Stability of the compound in phosphate buffered saline at pH 7.4 by 1H NMR spectroscopy; assay type: physicochemical; settings: buffer; outline: as §4
[41] = Cytotoxicity against human MRC5 cells assessed as inhibition of cell growth measured after 7 days by MTT assay; assay type: toxicity, cell-based; settings: time 7 day; outline: as §1

microsomal CLint [3]	Papp at 6 h [4]	half-life [6]	recovery at 6 h [7]	half-life [10]	microsomal CLint [11]	half-life [12]	half-life [13]	half-life [15]	GI50 (HCT-116 [16])	microsomal CLint [17]	microsomal CLint [19]	half-life [21]	half-life [22]	half-life [25]	Ratio [26]	half-life [27]	half-life [28]	Structure (SMILES)	GI50 [1]	GI50 [8]	other results
< 1 µL/min/mg	0.63 ×10⁻⁶ cm/s	4.02 h	65.3%	0.33 h	23 µL/min/mg	1.53 h	> 8 h	> 8 h	291 µM	27.3 µL/min/mg	< 1 µL/min/mg	0.298 h	2.47 h	> 8 h	3.21	1 h	0.848 h	Cn1nnc2c(C(N)=O)ncn2c1=O [TEMOZOLOMIDE]	51.9 µM	302 µM	selectivity ratio [2]: 1.4; Activity (HCT-116 [5]): inactive; Activity (U373M [9]): inactive; inhibition (U373V [14]): Active; half-life [18]: 1.8 h; half-life [20]: > 100 h; t1/2 [23]: 0.25 h; Activity [24]: 9%; Activity (U373V [29]): Active
–	–	–	–	–	–	–	–	–	19.2 µM	–	–	–	–	–	–	–	–	C#CCn1nnc2c(-c3nc(C4CCCC4)cs3)ncn2c1=O	23.7 µM	11.8 µM	–
29.2 µL/min/mg	1.38 ×10⁻⁶ cm/s	3.86 h	6.9%	0.242 h	25.2 µL/min/mg	0.817 h	> 8 h	0.812 h	28.1 µM	18.1 µL/min/mg	35.5 µL/min/mg	0.432 h	1.92 h	0.655 h	0.93	0.918 h	1.3 h	C#CCn1nnc2c(C(N)=O)ncn2c1=O	30 µM	26.6 µM	Activity (HCT-116 [30]): 96%; Tmax [31]: 2 h; Activity (U373V [32]): Active; Activity (U373M [33]): Active; t1/2 [34]: 4.5 h; Activity (U373V [35]): Active; Activity (U373M [36]): Active; Activity (HCT-116 [37]): Active; Activity [38]: 33%; Activity (U373V [29]): Active
–	–	–	–	–	–	–	–	–	27.7 µM	–	–	–	–	–	–	–	–	C#CCn1nnc2c(-c3nc(C4CC4)cs3)ncn2c1=O	27.1 µM	25.8 µM	–
–	–	–	–	–	–	–	–	–	97 µM	–	–	–	–	–	–	–	–	Nc1nc[nH]c1-c1nccs1	> 100 µM	89.3 µM	–
–	–	–	–	–	–	–	–	–	14.8 µM	–	–	–	–	–	–	–	–	C#CCn1nnc2c(-c3nc(CC)cs3)ncn2c1=O	23.5 µM	9.67 µM	–
–	–	–	–	–	–	–	–	–	25.1 µM	–	–	–	–	–	–	–	–	C#CCn1nnc2c(-c3nc(C(C)(C)C)cs3)ncn2c1=O	27.3 µM	19.2 µM	–
14.7 µL/min/mg	3.68 ×10⁻⁶ cm/s	3.57 h	18.5%	0.0495 h	18.6 µL/min/mg	1.47 h	> 8 h	1.57 h	7.04 µM	97.8 µL/min/mg	68.5 µL/min/mg	0.059 h	2.81 h	0.34 h	1.16	1.27 h	0.237 h	C#CCn1nnc2c(-c3nc(C)cs3)ncn2c1=O	8.45 µM	7.44 µM	Stability [39]: Stable; Stability [40]: Stable; half-life [20]: 0.12 h; GI50 at 168 h [41]: 25 µM
–	–	–	–	–	–	–	–	–	25.4 µM	–	–	–	–	–	–	–	–	C#CCn1nnc2c(-c3nc(C(C)C)cs3)ncn2c1=O	23.6 µM	19 µM	–
–	–	–	–	–	–	–	–	–	21.5 µM	–	–	–	–	–	–	–	–	C#CCn1nnc2c(-c3nc(C(F)(F)F)cs3)ncn2c1=O	28.2 µM	25.4 µM	–

Reference: ChEMBL document CHEMBL5335782, “Discovery of new imidazotetrazinones with potential to overcome tumor resistance” (Eur J Med Chem, 2023)
